# Rows were chosen to be rich in hits. Some 2.2% of all compounds tested hit in one or more screens of this group.
# V-ATPase pH: yeast V-ATPase proton transport regulation by pHLuorin; S. cerevisiae, pHLuorin cytosolic pH fluorescence; response, % at 10 µM; 0.37% of 350,000 active; in the data active = response mostly above about 7.3%, no sharp cut-off; inactive = mostly below about 5.4%; note: actives read high
# Granule exo inh: lytic granule exocytosis inhibition; inhibition, % at 10 µM; 0.66% of 360,000 active; TALL-104 LAMP-1 surface exposure, flow cytometry; cells stimulated with thapsigargin and PMA;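 active = inhibition above about 55%, limit read from the data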
# ASAP1 inh: ASAP1 ArfGAP inhibition; inhibition, % at 16.5 µM; Q9ULH1; ASAP1-stimulated ARF1 GTP hydrolysis, GDP FP detection; 0.19% of 360,000 active; in the data active = inhibition above about 25%;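 note: 0% = vehicle with enzyme and substrate and 100% = no enzyme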
# Target sequence (Q9ULH1 325-724 limits assumed): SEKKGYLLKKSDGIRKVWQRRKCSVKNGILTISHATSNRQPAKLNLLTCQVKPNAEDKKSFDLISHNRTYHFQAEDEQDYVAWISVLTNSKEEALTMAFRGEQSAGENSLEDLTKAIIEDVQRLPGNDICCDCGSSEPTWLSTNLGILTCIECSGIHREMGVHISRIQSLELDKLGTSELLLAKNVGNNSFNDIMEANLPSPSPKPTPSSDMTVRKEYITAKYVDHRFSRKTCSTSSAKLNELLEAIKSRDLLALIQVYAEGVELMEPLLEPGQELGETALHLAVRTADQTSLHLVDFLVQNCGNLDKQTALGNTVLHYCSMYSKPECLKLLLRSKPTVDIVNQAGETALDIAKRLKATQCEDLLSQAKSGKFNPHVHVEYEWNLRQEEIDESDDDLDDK
# ARFGAP1 inh: inhibitors of rat ARFGAP1 | Q62848 | Arfgap1-stimulated ARF1 GTP hydrolysis, GDP FP detection | inhibition, % at 16.5 µM | 0.26% of 360,000 active;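 active = inhibition above a per-plate limit, mean inhibition of low control wells plus 3 SD, cut at about 25% in these data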;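 note: 0% = DMSO wells with enzyme and 100% = wells lacking Arfgap1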
# Target sequence (Q62848 1-136 limits assumed): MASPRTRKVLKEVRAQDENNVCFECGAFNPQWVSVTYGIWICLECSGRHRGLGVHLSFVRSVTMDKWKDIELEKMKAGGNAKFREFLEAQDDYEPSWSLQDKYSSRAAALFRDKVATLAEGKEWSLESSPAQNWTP
#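 Material: rat Arfgap1 catalytic domain, aa 1-136; also added: human ARF1(Δ1-17)-GTP substrate; compound dosing: one concentration, 16.5 µM, DMSO 1.26%; incubation: GTP hydrolysis reaction 2 h at 25 °C; measured by: Tracer-displacement fluorescence polarization with EDTA stop, 620/688 nm; evaluation: % inhibition from polarization; repeats: one replicate per compound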
# CendR NRP1 mod: NRP-1/CendR interaction modulation. inhibition, % at 25 µM. 0.85% of 360,000 active. O14786. FAM-RPARPAR peptide binding to NRP-1, fluorescence polarization;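 active = inhibition or corrected inhibition above about 18%, plus a signal ratio from 0.5 to 1.5, limit read from the data, passing the limit was not always enough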
# V-ATPase pH SP: regulators of yeast V-ATPase proton transport; 2% of 980 active; shares compounds with V-ATPase pH; S. cerevisiae pHLuorin cytosolic pH; response, % at 10 µM; AID 602197; in the data active = response above about 24%;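 note: plate controls were vehicle wells for no effect and positive control wells for full effect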
# * hit, by the source's call; nt = no result given.
SMILES,V-ATPase pH,Granule exo inh,ASAP1 inh,ARFGAP1 inh,CendR NRP1 mod,V-ATPase pH SP
O=S(=O)(c1ccc(F)c(F)c1)N1CCN(c2ccccn2)CC1,0,0,-6,1,6,nt
CCOC(=O)c1c(C)[nH]c(C)c1S(=O)(=O)NC(C)Cc1ccco1 (centres undefined),1,-2,4,-3,9,nt
COc1cc(NC(=O)C2CCCN2S(=O)(=O)c2ccc3c(c2)CC(C)N3C(C)=O)cc(OC)c1 (centres undefined),8.5*,-1,-7,9,9,0
CCOc1cc(/C=N/NC(=O)c2ccc(O)cc2)ccc1Oc1nc(Cl)ncc1F,-1,-10,4,5,-2,nt
CC(=O)Nc1cccc(C(=O)OC(C)C(=O)NC(=O)NC2CCCCC2)c1 (centres undefined),11*,6,-13,3,-3,0
CCCCCCCN1CCC(=O)N([C@H](CO)Cc2ccccc2)CC1,0,4,-11,3,11,nt
Cc1nn(-c2ccccc2)c(Cl)c1/C=C1\C(=O)N(C)C(=S)N1C,47*,-3,3,-17,-13,2
CN(C)C(CNC(=O)c1ccc(S(=O)(=O)Nc2cccc(C(F)(F)F)c2)cc1)c1ccco1 (centres undefined),10*,-3,4,10,-8,2
O=C(CNC(=O)C1CCCCC1)NNC(=O)c1ccccc1Br,0,1,6,6,9,nt
O=C(C[C@H]1C/C=C\C[C@@H](Cc2ccc(F)cc2)C(=O)O[C@H](c2ccccc2)CNC1=O)NCCO,-3,-2,5,-6,18*,nt
Cn1c(=O)c2c(SCC(=O)N3CCOCC3)nc(-c3ccccc3Cl)nc2n(C)c1=O,-1,-7,-13,-2,-5,nt
C[C@H](c1ccccc1)n1nnc(COCc2ccccc2)c1C#CCOCc1ccccc1,9.9*,-4,-2,2,-6,1
CCOC(=O)c1[nH]c2c(c1-c1ccccc1)C(=O)CC(c1ccc(OCC)cc1)C2 (centres undefined),11*,3,-14,-3,-29,-6
CC(OC(=O)C1CCN(S(=O)(=O)c2ccccc2)CC1)C(=O)Nc1ncc(Cl)cc1Cl (centres undefined),5,1,-6,5,-2,nt
CC(C)C(=O)Nc1cc(=O)[nH]c2ncnn12,10*,2,-7,-2,3,0
O=C(CN1C(=O)NC2(CCCC2)C1=O)OCCOc1ccc(Cl)cc1Cl,0,2,8,-8,20,nt
O=S(=O)(c1ccccc1)N1CCN(C(=S)Nc2ccccc2)CC1,0,3,1,-8,16,nt
Cc1ccc(S(=O)(=O)NCC(=O)N2CCCCC2)cc1,12*,-1,3,-8,10,-42
CC(C)(C)[C@H]1COC(=O)[C@H](NC(=O)OCC2c3ccccc3-c3ccccc32)C/C=C\C[C@@H](CC(=O)N[C@H](CO)Cc2ccccc2)C(=O)N1,2,-7,8,1,-11,nt
Cc1cc(C)n(CC(=O)Nc2ccccc2)n1,11*,-2,7,6,4,3
Cc1cc(O)cc(=O)n1-c1cccc(Br)c1,nt,nt,-4,-10,nt,nt
CCCCCC(=O)NC1CCCCN(C)C1=O (centres undefined),nt,nt,-3,11,nt,nt
Cc1ccc(OC(C)C(=O)Nc2ccc(Cl)cn2)c([N+](=O)[O-])n1 (centres undefined),-1,1,5,-8,7,nt
CC(=O)c1ccc(OCC(=O)OCC(=O)Nc2sccc2C(N)=O)cc1,1,-1,3,8,6,nt
OCCN(Cc1ccccc1)Cc1ccccc1O,1,0,0,11,3,nt
SMILES,V-ATPase pH,Granule exo inh,ASAP1 inh,ARFGAP1 inh,CendR NRP1 mod,V-ATPase pH SP
Cc1ccccc1C(=O)NCC(C)NC(=O)c1ccccc1C (centres undefined),-4,9,8,-1,5,nt
COC(=O)C1=C(C)N(Cc2ccc(C(F)(F)F)cc2)C(=NCc2cc(OC)c(OC)c(OC)c2)NC1c1cccc(Cl)c1 (centres undefined),nt,nt,-2,-17,nt,nt
COC(=O)C1=C(C)N(Cc2ccc(C(F)(F)F)cc2)C(=NCc2ccc(OC)cc2)NC1c1ccccc1C(F)(F)F (centres undefined),nt,nt,7,0,nt,nt
CCc1ccccc1N(C)S(=O)(=O)c1ccc2[nH]cc(C(=O)N3CCc4ccccc43)c(=O)c2c1,22*,10,-1,14,-9,8
CC(=O)Nc1ccc(NC(=O)c2ccc(NS(=O)(=O)c3cc(C(C)(C)C)cc(C)c3C)cc2)cc1,11*,-2,5,6,10,2
O=S(=O)(c1ccccc1)C(Br)S(=O)(=O)c1ccccc1,0,3,-3,-6,-4,nt
O=C(N=Nc1c(O)[nH]c2c(Cl)cc(Cl)cc12)c1ccccc1O,nt,nt,1,-11,nt,nt
COC(=O)C1=C(C)N(Cc2ccccc2C(F)(F)F)C(=NCc2ccc(C(F)(F)F)cc2)NC1c1cccc(F)c1 (centres undefined),nt,nt,-2,11,nt,nt
CCOC(=O)C(N=Nc1nn[nH]n1)C(C)=O (centres undefined),-2,50,-2,5,19,nt
Cc1cc2c(cc1C)C(=O)CCC2,-5,-4,-1,4,7,nt
COc1ccc(/C=N/NC(=O)C2c3ccccc3-c3ccccc32)cc1,27*,8,3,-7,-5,0
CC1Oc2ccccc2N(CC(=O)c2cccc(Cl)c2)C1=O (centres undefined),8.0*,8,13,-7,-2,3
O=C(Cc1ccc([N+](=O)[O-])cc1)Nc1cccc(C(F)(F)F)c1,12*,-10,-2,-8,5,-2
Cc1ccc(C)c(NC(=S)N/N=C/C(C)c2ccccc2)c1 (centres undefined),15*,1,-8,15,-2,3
COc1ccc(N2CCN(C(=O)C(Cc3ccccc3)NC(=O)c3ccccc3)CC2)cc1 (centres undefined),-1,-4,-6,7,-11,nt
CN1/C(=C\C(=S)NC(=O)c2ccc([N+](=O)[O-])cc2)C(C)(C)c2ccccc21,13*,3,-5,5,-4,0
CN(C)CC(O)COc1cccc(OCC(O)CN(C)C)c1 (centres undefined),0,-1,-13,2,0,nt
Cc1cc(NC(=O)CN(C)CC(=O)Nc2ccc(Cl)c(C(F)(F)F)c2)no1,1,-4,-3,-3,-6,nt
COc1cc(CNC(=O)C2CCC(=O)N(C3CCCCCC3)C2)cc(OC)c1 (centres undefined),-2,-14,-15,0,-7,nt
CN(Cc1nc(C(c2ccccc2)c2ccccc2)no1)CC1COCCO1 (centres undefined),11*,4,9,14,-4,-5
N#Cc1c(C(F)(F)F)cc(-c2cccs2)nc1SCc1cccnc1,7.7*,-2,-2,22,11,-27
CN1CCN(C(=S)NC(=O)c2ccco2)CC1,11*,12,-7,-8,4,0
O=C(COC(=O)C1CC1)Nc1c(Cl)cccc1C(F)(F)F,0,-6,-15,16,-4,nt
COc1ccc(NC(=O)C2CCCN2S(=O)(=O)c2cccs2)c([N+](=O)[O-])c1 (centres undefined),-4,-4,-2,7,10,nt
O=C(Nc1cccnc1)c1ccc(Cl)c(S(=O)(=O)N2CCCCCC2)c1,0,5,-1,-3,8,nt
O=C(NC1CCCCCC1)c1ccc(OCC2CCCO2)cc1 (centres undefined),7.8*,-3,-5,1,-9,1
CC1(C)C(=Cc2ccccc2)C(=O)c2ccccc21,-1,-6,5,4,-6,nt
